# Most compounds without a hit are left out; they make up all but 1.4% or so of the library.
# IDE act = human IDE activators in live cells, primary screen, fluorescence polarization, HEK cells, FAbeta-B substrate. Insulin-degrading enzyme (Homo sapiens), P14735. FAbeta-B cleavage; 0% vehicle, 100% cell-free pure enzyme wells. activation, % at 5.96 µM. hit rate 0.073% among 340,000. AID 493087, 2011;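 active means activation above the mean of all tested compounds plus 3 SD, set per screening campaign, cut at about 17% in these data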
# IDE cell inh = human IDE inhibitors in live cells, primary screen, fluorescence polarization, HEK cells, FAbetaB substrate; hit rate 0.41% among 320,000; inhibition, % at 5.59 µM; Insulin-degrading enzyme (Homo sapiens), P14735; FAbetaB cleavage;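 active means percent inhibition above the average of all tested compounds plus 3 SD, set per screening campaign, cut at about 16% in these data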;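 further: IDE supplied by intact live HEK cells; FP after avidin binding of uncleaved biotin substrate so inhibition keeps polarization high; 0% = DMSO wells and 100% = 60 µM reference IDE inhibitor Ii1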
# TPT1 inh = Candida albicans TPT1 enzyme inhibitors, primary screen, biochemical, fluorescence polarization. tRNA 2'-phosphotransferase TPT1 (Candida albicans SC5314). recombinant caTPT1, FP RNA substrate dephosphorylation. inhibition, % at 5 µM. hit rate 0.81% among 300,000. AID 1962, 2009;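 active means inhibition above the mean of all tested compounds plus 3 SD, set per screening campaign, cut at about 24% in these data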;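 further: plate controls were DMSO alone for no effect and ferristatin control at 100 nM for full effect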
# HNF4A DNA FP = change in binding of human HNF4A to DNA, primary screen, biochemical, fluorescence polarization, FITC-DNA. activity change, % at 10 µM. hit rate 0.3% among 360,000. 1 h. Hepatocyte nuclear factor 4-alpha (Homo sapiens), P41235; in the data active means activity change above about 30%, passing the limit was not always enough
# Target sequence (P41235 whole entry, looked up): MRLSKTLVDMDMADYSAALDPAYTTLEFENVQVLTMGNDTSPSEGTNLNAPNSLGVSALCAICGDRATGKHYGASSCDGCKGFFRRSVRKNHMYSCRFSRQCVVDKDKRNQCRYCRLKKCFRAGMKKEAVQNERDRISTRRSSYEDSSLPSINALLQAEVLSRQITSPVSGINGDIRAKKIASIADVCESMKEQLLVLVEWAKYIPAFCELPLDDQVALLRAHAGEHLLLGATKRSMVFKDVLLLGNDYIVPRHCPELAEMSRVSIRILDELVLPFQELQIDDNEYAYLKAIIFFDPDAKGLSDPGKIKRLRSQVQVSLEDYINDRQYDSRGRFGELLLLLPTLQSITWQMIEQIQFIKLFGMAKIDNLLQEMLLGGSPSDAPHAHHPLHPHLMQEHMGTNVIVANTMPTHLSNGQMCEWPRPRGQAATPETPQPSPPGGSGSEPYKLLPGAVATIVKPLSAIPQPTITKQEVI
# CSN deneddyl inh = inhibitors of CSN-mediated cullin deneddylation, primary screen, biochemical, fluorescence polarization, uHTS; COP9 signalosome complex subunit 5 (Homo sapiens), Q92905; Purified CSN, SCF-Nedd8-OG deneddylation; inhibition, % at 12.5 µM; hit rate 0.38% among 360,000;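 active means pattern-corrected inhibition above about 35%, with an unprinted fluorescence ratio check between 0.5 and 1.5, limit read from the data, passing the limit was not always enough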;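 further: 0% = enzyme with substrate and 100% = substrate without enzyme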
#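 Schedule: reaction 90 min, room temperature / Assay system: HEK293T-derived human Csn5 enzyme / Input: Csn5 at 0.24 nM final / Measure: inhibition of Csn5 cleavage, % / Control set: substrate-only high control, full reaction low control / Technique: fluorescence polarization of the substrate / Buffer or medium: Tris/NaCl/DTT buffer, pH 7.5 / Reagent: SCFSkp2-Nedd8OG substrate at 10 nM final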
# TPT1 inh confirm = Candida albicans TPT1 inhibitors, confirmation, biochemical, fluorescence polarization, triplicate; recombinant caTPT1, RNase T1 coupled; inhibition, % at 5 µM; shares compounds with TPT1 inh; hit rate 74% among 2,400; AID 2149, 2009;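 active means inhibition above the primary screen limit, the mean inhibition of all tested compounds plus 3 SD, cut at about 25% in these data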
# RNase T1 inh = RNase T1 inhibitors, counter-screen for TPT1 inhibitor project, biochemical, fluorescence polarization; AID 2153, 2009; hit rate 83% among 2,400; inhibition, % at 5 µM; shares compounds with TPT1 inh; RNase T1 cleavage, 1536-well;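 active means inhibition above the solvent-only control well mean plus 3 SD, limit set per screening run, cut at about 23% in these data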;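 further: plate controls were DMSO wells with enzyme for no effect and wells without RNase T1 for full effect; inhibitors block cleavage so intact labeled substrate keeps polarization high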
# Target sequence (P00651 whole entry, looked up): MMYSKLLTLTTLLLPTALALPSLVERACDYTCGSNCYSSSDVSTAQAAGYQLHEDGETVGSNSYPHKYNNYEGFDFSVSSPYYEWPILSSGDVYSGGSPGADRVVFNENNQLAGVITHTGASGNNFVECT
# * marks the source's active call; other numbers are inactive results; x = not tested or not shown.
SMILES,IDE act,IDE cell inh,TPT1 inh,HNF4A DNA FP,CSN deneddyl inh,TPT1 inh confirm,RNase T1 inh
CC1=Nc2ccc(C)cc2/C1=C/c1c(N)n2nc(CC(=O)N3CCOCC3)sc2nc1=O,0.7,2.6,35.1*,10.2,13.7,23.7,36.3*
COC(=O)c1sc(NC(=O)OCc2ccccc2)nc1CCNC(=O)OC(C)(C)C,x,x,x,0.4,3.6,x,x
Fc1ccc(-c2nc3c4ccccc4ccn3c2Cc2ccsc2)cc1,x,x,x,4.5,6.3,x,x
CN(C)c1ccc(/C=C(\Cl)c2nc3ccccc3s2)cc1,0.1,1.8,72.6*,46.1*,22.7,84.1*,90.5*
CC(NC(=O)CC1Nc2ccccc2NC1=O)c1ccccc1 (stereo not drawn),6.5,1.9,29.8*,3.8,1.4,39.2*,52.1*
C#CCOCCOCCOCCNc1nc(N2CCN(C(=O)CCCCCCCCCCNC(=O)[C@@H](CCSC)n3cc(CCO)nn3)CC2)nc(N2CCN(C(=O)CCCCCCCCCCNC(=O)[C@H]([C@@H](C)CC)n3cc(CCCCCN)nn3)CC2)n1,x,-7.5,-0.3,x,x,x,x
CC(C)(C)NC(=O)C(c1ccc(C(F)(F)F)cc1)n1c(=O)c(-c2cc3ccccc3[nH]2)nc2ccccc21 (stereo not drawn),x,x,x,2.0,-3.7,x,x
Cc1ccc(/C=C2\C(=N)N3N=C(CC(=O)N4CCOCC4)SC3=NC2=O)o1,-4.5,-1.5,0.7,-2.7,8.5,x,x
COc1cccc(-c2cnc3c(NC(C)=O)cc(-c4ccc(C(=O)NC5CC5)cc4)cn23)c1,x,x,x,1.3,6.1,x,x
c1ccc(-c2nc(-c3ccco3)n3ccccc23)cc1,-1.2,4.3,27.5*,-21.2,13.4,25.1*,30.3*
CCCN1C(=O)/C(=C\C=C2/Sc3ccccc3N2CCO)SC1=S,-17.4,10.5,63.9*,14.9,13.1,42.0*,54.2*
CCN(CC)c1ccc2cc(S(=O)(=O)c3ccc(Cl)cc3)c(=O)oc2c1,-17.9,6.0,85.6*,-85.4,-60.2,98.3*,104.3*
O=C(CN1C(=O)NC2(CCCC2)C1=O)OCCOc1ccc(Br)cc1,-2.2,5.9,0.4,2.0,1.9,x,x
O=C(Nc1ccc2c(c1)OCCO2)C(c1ccncc1)n1c(=O)c(-c2cc3ccccc3[nH]2)nc2ccccc21 (stereo not drawn),x,x,x,6.6,-0.9,x,x
CCOC(=O)COc1nc(-c2ccco2)cc(-c2ccco2)c1C#N,x,-5.6,7.8,7.3,33.9,x,x
COc1ccc(C(=O)c2sc3nc(-c4ccc(OC)cc4)ccc3c2N)cc1,-10.2,-1.7,53.7*,15.9,4.1,83.3*,91.0*
CCOc1cc(/C=N\Nc2ccc([N+](=O)[O-])cc2)ccc1OCC(=O)Nc1ccc(C)c(C)c1,2.6,3.3,45.9*,125.5,4.5,30.4*,35.0*
CC1=[N+](CC(=O)c2ccccc2)CCn2cccc21,x,4.6,49.0*,2.0,-11.8,-1.6,0.7
O=C1/C(=C/c2c[nH]c3ccccc23)CCC/C1=C\c1c[nH]c2ccccc12,-41.9,5.1,50.7*,105.4,26.2,147.4*,136.7*
COc1cc2ccc(C=O)cc2cc1OC,x,x,x,3.5,3.1,x,x
CCOc1cc(C=NNC(=O)N(c2ccccc2)c2ccccc2)ccc1O,x,x,x,0.7,0.6,x,x
COC(=O)[C@]12CCCCC=C1N(Cc1ccco1)C(=O)[C@H](CC(=O)NCc1ccc(C)o1)C2,x,x,x,4.5,4.4,x,x
CCC(NS(=O)(=O)c1ccc(OC)cc1)C(=O)NCCc1ccccc1 (stereo not drawn),-5.5,-2.8,-0.6,0.1,4.0,x,x
COc1ccccc1OC(=O)Nc1ccc(Cl)cc1,3.6,6.8,40.6*,0.6,1.1,4.0,5.5
CC12C=CC3(O1)C(C(=O)N(c1cccnc1)C3C(=O)NC1CCCCC1)C2C(=O)Nc1ccccc1 (stereo not drawn),2.7,4.4,0.4,5.0,1.3,x,x
SMILES,IDE act,IDE cell inh,TPT1 inh,HNF4A DNA FP,CSN deneddyl inh,TPT1 inh confirm,RNase T1 inh
COc1cc(/C=C/C(=O)c2c(O)cc(C)oc2=O)cc(OC)c1O,-12.8,12.7,36.9*,0.0,4.3,8.2,16.6
CN(C)CCNC(=O)c1c(O)c2c([nH]c1=O)CCCC2,5.3,2.8,36.9*,0.3,4.0,19.0,25.0*
Cc1nc(S/C(=C/c2ccc(-c3cccc(Cl)c3)o2)C(=O)O)n[nH]1,4.2,-3.8,25.0*,25.6,-5.7,35.4*,47.7*
O=C(O)COc1ccc(NC(=O)c2ccc3c(c2)C(=O)N(C2CCCCC2)C3=O)cc1,-7.0,1.3,-2.9,1.6,1.9,x,x
CCc1ccc(/C(C)=N\Nc2ccc([N+](=O)[O-])cc2)cc1,-2.4,1.0,81.0*,25.3,14.8,56.3*,70.9*
COc1cc(CC(=O)Nc2sccc2C(N)=O)cc(OC)c1OC,0.4,2.5,76.0*,33.8*,17.0,17.7,24.5*
CC(C)(C)C(=O)Nc1nnc(SCC(=O)NC2CCCCC2)s1,-0.3,1.4,-1.1,1.4,-3.6,x,x
CC/C(=N\Nc1ccc([N+](=O)[O-])cc1)c1ccccc1,-7.2,3.9,39.3*,21.0,12.6,47.4*,59.9*
NC(c1csc(Nc2ncccn2)n1)c1ccccc1Cl (stereo not drawn),x,x,x,1.6,2.1,x,x
COC(=O)[C@@]12C[C@@H](CC(=O)NCCCCc3ccccc3)C(=O)N(Cc3cccc4ccccc34)C1=CCC(C)(C)C2,x,x,x,1.1,2.2,x,x
O=C(CCN1C(=O)/C(=C/c2cccs2)SC1=S)Nc1ccc(O)cc1,-1.2,1.8,7.6,18.7,18.7,x,x
O=[N+]([O-])C(/C=C(\Cl)[N+](=O)[O-])=C1N(Cc2ccc(Cl)nc2)CCN1Cc1ccc(Cl)nc1,-0.7,0.5,40.4*,0.2,7.1,50.7*,70.4*
C/C(=N\Nc1ccc([N+](=O)[O-])cc1)c1ccco1,-2.0,-3.6,47.6*,24.7,9.9,55.6*,68.8*
Cc1ccc(-c2nc3cc(C)c(Br)c(C)n3c2Cc2ccsc2)cc1,x,x,x,0.2,-0.6,x,x
COc1ccc(Br)cc1C1NC(=O)c2c(sc3c2CCN(C)C3)N1 (stereo not drawn),1.6,x,x,6.6,10.8,x,x
Cn1c(-c2c(N)n(CCc3ccccc3)c3nc4ccccc4nc23)nc2ccccc21,-0.9,1.8,37.8*,22.3,3.6,48.5*,60.0*

# Screens (PubChem)
